ChEMBL document CHEMBL4673214, “Synthesis and antibacterial bioactivities of cationic deacetyl linezolid amphiphiles” (Eur J Med Chem, 2018)
Activity calls are given as the source filed them. The calls are words filed in the database; no cut-off is given here.

Columns and labels:
[1] = Selectivity index, ratio of HC50 for Sheep erythrocytes to MIC for Escherichia coli ATCC 25922; format: toxicity
Staphylococcus aureus [2] = experiment: Antibacterial activity against methicillin-resistant Staphylococcus aureus assessed as reduction in bacterial growth following incubation in 50% MHB medium and 50% blood and meaured after incubation with compound for 20 to 24 hrs by agar plate method; format: functional; conditions: time 20-24 hrs
In short: (§1)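 Sheep plasma obtained by centrifuging defibrinated blood at 3500 rpm for 10 min; serum isolated in serum tubes. MRSA at 10^5 CFU/mL in 50% MHB plus 50% serum, plasma or blood, or in MHB alone. Compound dilutions (512 to 4 µg/mL, pre-mixing) added 50 µL to 150 µL bacteria, 37 °C for 20-24 h. Then 20 µL plated on MHA, 37 °C 20-24 h; MBC taken as no colonies. Two repeats.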

Staphylococcus aureus [3] = experiment: Antibiofilm activity against 24 hrs preformed biofilm of Staphylococcus aureus ATCC 29213 assessed as biofilm viability at 64 ug/ml incubated for 24 hrs by crystal violet staining analysis (reference value: 18.9 1og10CFU); format: functional; conditions: dose 64 µg/ml
Staphylococcus aureus [4] = experiment: Antibiofilm activity against 24 hrs preformed biofilm of Staphylococcus aureus ATCC 29213 assessed as biofilm viability at 4 ug/ml incubated for 24 hrs by crystal violet staining analysis (reference value: 18.9 1og10CFU); format: functional; conditions: dose 4 µg/ml
Escherichia coli [5] = experiment: Antibiofilm activity against 72 hrs preformed biofilm of Escherichia coli ATCC 25922 assessed as biofilm viability at 2 ug/ml incubated for 24 hrs by […] (reference value: 16.1 log10CFU); format: functional; conditions: dose 2 µg/ml
In short: (§2)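 E. coli from mid-log phase was diluted to ~10^5 CFU/mL in M9 medium with 0.02% casamino acids and 0.5% glycerol and formed biofilm without shaking for 72 h. Wells were PBS-washed, then treated with 2-128 µg/mL for 24 h at 37 °C; medium-only wells served as control. Cells were released with trypsin-EDTA and plated as tenfold dilutions. Viability was given as log10 CFU/well.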

Escherichia coli [6] = experiment: Antibiofilm activity against 72 hrs preformed biofilm of Escherichia coli ATCC 25922 assessed as biofilm viability at 4 ug/ml incubated for 24 hrs by […] (reference value: 16.1 log10CFU); format: functional; conditions: dose 4 µg/ml; in short: as §2
Staphylococcus aureus [7] = experiment: Antibiofilm activity against 24 hrs preformed biofilm of Staphylococcus aureus ATCC 29213 assessed as eradication of preformed biofilm incubated for 24 hrs by crystal violet staining assay; format: functional
Staphylococcus aureus [8] = experiment: Antibiofilm activity against 24 hrs preformed biofilm of Staphylococcus aureus ATCC 29213 assessed as biofilm viability at 32 ug/ml incubated for 24 hrs by crystal violet staining analysis (reference value: 18.9 1og10CFU); format: functional; conditions: dose 32 µg/ml
Escherichia coli [9] = experiment: Antibiofilm activity against Escherichia coli ATCC 25922 assessed as inhibition of biofilm formation incubated for 24 hrs by crystal violet staining assay; format: functional
In short: (§3)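 Twofold serial dilutions in MHB received 1:1000-diluted exponential-phase bacteria and were incubated 24 h at 37 °C. Wells were rinsed, stained with 0.1% crystal violet for 10 min and dissolved in ethanol, and OD540 was read. MBIC80 was the concentration inhibiting 80% of biofilm formation versus untreated wells, taken from dose-response curves.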

Staphylococcus aureus [10] = experiment: Resistance ratio of compound MIC for methicillin-resistant Staphylococcus aureus after 20 passages to compound MIC for methicillin-resistant Staphylococcus aureus after 16 to 20 hrs by CLSI-based broth microdilution method; format: functional
In short: (§4)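 Serial passaging: after each 24 h MIC assay, cells grown at 1/2 MIC were transferred and the MIC assayed again, for 20 passages. Done with S. aureus, E. coli and MRSA. MIC plotted against days of passage. Experiment repeated twice.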

Staphylococcus aureus [11] = experiment: Antibiofilm activity against Staphylococcus aureus ATCC 29213 assessed as inhibition of biofilm formation incubated for 24 hrs by crystal violet staining assay; format: functional; in short: as §3
[12] = Selectivity index, ratio of HC50 for Sheep erythrocytes to MIC for Staphylococcus aureus ATCC 29213; format: toxicity
Escherichia coli [13] = experiment: Antibiofilm activity against 72 hrs preformed biofilm of Escherichia coli ATCC 25922 assessed as biofilm viability at 128 ug/ml incubated for 24 hrs by […] (reference value: 16.1 log10CFU); format: functional; conditions: dose 128 µg/ml; in short: as §2
Escherichia coli [14] = experiment: Antibiofilm activity against 72 hrs preformed biofilm of Escherichia coli ATCC 25922 assessed as biofilm viability at 64 ug/ml incubated for 24 hrs by […] (reference value: 16.1 log10CFU); format: functional; conditions: dose 64 µg/ml; in short: as §2
Escherichia coli [15] = experiment: Antibiofilm activity against 72 hrs preformed biofilm of Escherichia coli ATCC 25922 assessed as biofilm viability at 8 ug/ml incubated for 24 hrs by […] (reference value: 16.1 log10CFU); format: functional; conditions: dose 8 µg/ml; in short: as §2
Staphylococcus aureus [16] = experiment: Bactericidal activity against early exponential phase of Staphylococcus aureus ATCC 29213 at 6X MIC measured after 6 hrs by time-kill kinetic assay; format: functional, organism-based
In short: (§5)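 An overnight culture was diluted 1:10,000 in MHB and shaken at 225 rpm and 37 °C for 2 h (early exponential phase), then exposed to compound. Samples taken at intervals were centrifuged, resuspended in PBS, plated as tenfold dilutions on MHA and incubated overnight at 37 °C. CFU/mL were counted. Biological replicates were run.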

Staphylococcus aureus [17] = experiment: Antibiofilm activity against 24 hrs preformed biofilm of Staphylococcus aureus ATCC 29213 assessed as biofilm viability at 2 ug/ml incubated for 24 hrs by crystal violet staining analysis (reference value: 18.9 1og10CFU); format: functional; conditions: dose 2 µg/ml
Escherichia coli [18] = experiment: Bactericidal activity against early exponential phase of Escherichia coli ATCC 25922 at 4X MIC measured after 2 to 6 hrs hrs by time-kill kinetic assay; format: functional, organism-based; conditions: time 2-6 hrs; in short: as §5
Escherichia coli [19] = experiment: Resistance ratio of compound MIC for Escherichia coli ATCC 25922 after 20 passages to compound MIC for Escherichia coli ATCC 25922 after 16 to 20 hrs by CLSI-based broth microdilution method; format: functional; in short: as §4
Staphylococcus aureus [20] = experiment: Antibacterial activity against methicillin-resistant Staphylococcus aureus assessed as reduction in bacterial growth following incubation in MHB medium and meaured after incubation with compound for 20 to 24 hrs by agar plate method; format: functional; conditions: time 20-24 hrs; in short: as §1
Staphylococcus aureus [21] = experiment: Antibiofilm activity against 24 hrs preformed biofilm of Staphylococcus aureus ATCC 29213 assessed as biofilm viability at 8 ug/ml incubated for 24 hrs by crystal violet staining analysis (reference value: 18.9 1og10CFU); format: functional; conditions: dose 8 µg/ml
Escherichia coli [22] = experiment: Antibiofilm activity against 72 hrs preformed biofilm of Escherichia coli ATCC 25922 assessed as biofilm viability at 32 ug/ml incubated for 24 hrs by […] (reference value: 16.1 log10CFU); format: functional; conditions: dose 32 µg/ml; in short: as §2
HeLa = experiment: Cytotoxicity against human HeLa cells assessed as cell morphology at 1 to 4 ug/mL incubated for 24 hrs by optical microscopy; format: cell-based; conditions: dose 1-4 µg/ml
In short: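 HeLa cells were kept in DMEM with 10% FBS at 37 °C and 5% CO2. Cells were seeded in 12-well plates, allowed to adhere overnight and exposed to 1, 2 or 4 µg/mL for 24 h. Untreated wells were the negative control and 0.1% Triton X-100 the positive control. After a PBS wash, morphology was imaged by inverted microscopy with a 10× objective. Three repeats.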

CCCCCCCCCCCN(C[C@H]1CN(c2ccc(N3CCOCC3)c(F)c2)C(=O)O1)C(=O)[C@@H](N)CCCCN.Cl.Cl
selectivity ratio [1]: 12.5 | MBC (Staphylococcus aureus [2]): > 128 µg/mL | Activity (Staphylococcus aureus [3]): 5.9 log10CFU | Activity (Staphylococcus aureus [4]): 12.9 log10CFU | Activity (Escherichia coli [5]): 10.2 log10CFU | Activity (Escherichia coli [6]): 8.5 log10CFU | MBEC (Staphylococcus aureus [7]): 64 µg/mL | MBEC80 (Staphylococcus aureus [7]): 50.2 µg/mL | MBEC90 (Staphylococcus aureus [7]): 59.8 µg/mL | Activity (Staphylococcus aureus [8]): 7.5 log10CFU | MBIC80 (Escherichia coli [9]): 61.9 µg/mL | MBIC90 (Escherichia coli [9]): 72.6 µg/mL | Ratio (Staphylococcus aureus [10]): 2 | MBIC80 (Staphylococcus aureus [11]): 25.9 µg/mL | MBIC90 (Staphylococcus aureus [11]): 34.1 µg/mL | selectivity ratio [12]: 50 | Activity (Escherichia coli [13]): 5.3 log10CFU | Activity (Escherichia coli [14]): 6 log10CFU | Activity (Escherichia coli [15]): 8 log10CFU | Activity (Staphylococcus aureus [16]): Active | Activity (Staphylococcus aureus [17]): 13.9 log10CFU | Activity (Escherichia coli [18]): Active | Ratio (Escherichia coli [19]): 2 | MBC (Staphylococcus aureus [20]): 128 µg/mL | Activity (Staphylococcus aureus [21]): 9.9 log10CFU | Activity (Escherichia coli [22]): 6.1 log10CFU | Activity (HeLa): Non-Toxic
